Results taken from ChEMBL document CHEMBL2417429, “Direct and nitroxyl (HNO)-mediated reactions of acyloxy nitroso compounds with the thiol-containing proteins glyceraldehyde 3-phosphate dehydrogenase and alkyl hydroperoxide reductase subunit C” (J Med Chem, 2013).
Where a name gives a salt, the structure may show the parent alone. Active and inactive are the calls of the source. No cut-off for these calls is given here.

How the values were obtained:
[1] = Binding affinity to alkyl hydroperoxide reductase subunit C C165S mutant (unknown origin) assessed as formation of sulfinic acid by LC-MS analysis
Outline: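 AhpC C165S reduced with DTT, desalted by spin column, quantified at 280 nm; 50 μM protein incubated with compound (1, 5, 10, 50 equiv) in 0.1 M Tris pH 7.6, room temperature, 60 min; desalted into 25 mM ammonium bicarbonate, Asp-N digest (20:1 w/w, 37 °C, 12–16 h); Orbitrap LC-MS, 55 min gradient, positive ion.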

[2] = molecular target: Glyceraldehyde-3-phosphate dehydrogenase (Oryctolagus cuniculus) (UniProt P46406); test: Binding affinity to rabbit muscle GAPDH peptide V232 to R245 assessed as formation of sulfinic acid and N-phenylsulfinamide by LC-MS analysis
Chain of Glyceraldehyde-3-phosphate dehydrogenase (Oryctolagus cuniculus) (P46406 whole entry, looked up): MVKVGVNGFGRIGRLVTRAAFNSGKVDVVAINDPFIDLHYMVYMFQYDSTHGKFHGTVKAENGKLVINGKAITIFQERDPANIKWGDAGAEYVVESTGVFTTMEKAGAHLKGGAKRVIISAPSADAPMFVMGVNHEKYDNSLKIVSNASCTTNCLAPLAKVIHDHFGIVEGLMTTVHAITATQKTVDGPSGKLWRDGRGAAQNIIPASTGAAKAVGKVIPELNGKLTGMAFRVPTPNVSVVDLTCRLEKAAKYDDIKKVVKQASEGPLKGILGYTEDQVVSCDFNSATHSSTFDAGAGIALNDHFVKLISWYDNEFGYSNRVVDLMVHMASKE

[3] = molecular target: Glyceraldehyde-3-phosphate dehydrogenase (Oryctolagus cuniculus) (UniProt P46406); test: Binding affinity to rabbit muscle GAPDH tryptic peptide I143 to K159 assessed as formation of disulfide bond by LC-MS analysis
Outline: (§1)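 GAPDH from rabbit muscle, untreated or donor-treated, digested with trypsin (monomer:trypsin 20:1 w/w) in 50 mM Tris-HCl, 37 °C, 12−16 h; quenched by freezing. 10 μM digest in 1:1 2% formic acid/methanol run by LC-MS on a high-resolution Orbitrap in positive ion mode; tryptic peptides identified by m/z.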

[4] = Binding affinity to alkyl hydroperoxide reductase subunit C C165S mutant (unknown origin) assessed as formation of mixture of sulfinamide and sulfinic acid at Cys46 by LC-MS analysis
Outline: (§2)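 AhpC C165S pre-reduced with DTT 30 min, desalted on spin column, concentration by A280 (ε 23400 M−1 cm−1). Protein (50 μM) treated with HNO donor (1, 5, 10, 50 equiv) in 0.1 M Tris pH 7.6, room temperature, 60 min; desalted into 25 mM ammonium bicarbonate pH 7.75. Asp-N digest (20:1 w/w, 37 °C, 12−16 h). LC-MS of D41−G51 peptide on high-resolution Orbitrap, positive ion mode.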

[5] = molecular target: Glyceraldehyde-3-phosphate dehydrogenase (Oryctolagus cuniculus) (UniProt P46406); test: Binding affinity to rabbit muscle GAPDH peptide V232 to R245 assessed as formation of mixture of sulfinamide and sulfinic acid by LC-MS analysis; outline: as §1
[6] = Binding affinity to alkyl hydroperoxide reductase subunit C C165S mutant (unknown origin) assessed as formation of sulfinic acid of Cys46 of peptide D41 to G51 by LC-MS analysis; outline: as §2
[7] = Binding affinity to alkyl hydroperoxide reductase subunit C C165S mutant (unknown origin) assessed as unreacted thiol in peptide D41 to G51 by LC-MS analysis; outline: as §2
[8] = Binding affinity to alkyl hydroperoxide reductase subunit C C165S mutant peptide D41 to G51 (unknown origin) assessed as sulfinic acid or sulfinamide modification by MALDI-TOF MS
Outline: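 Pre-reduced, desalted AhpC C165S (50 μM) incubated with HNO donor (1, 5, 10, 50 equiv) in 0.1 M Tris pH 7.6, 60 min at room temperature. Buffer exchanged into ammonium bicarbonate, then Asp-N digest (20:1 w/w, 37 °C, 12−16 h). Digest mixed 1:1 with dihydroxybenzoic acid matrix; D41−G51 peptide mass read by MALDI-TOF.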

[9] = molecular target: Glyceraldehyde-3-phosphate dehydrogenase (Oryctolagus cuniculus) (UniProt P46406); test: Binding affinity to rabbit muscle GAPDH peptide V232 to R245 assessed as formation of sulfinic acid of Cys244 by LC-MS analysis; outline: as §1
[10] = molecular target: Glyceraldehyde-3-phosphate dehydrogenase (Oryctolagus cuniculus) (UniProt P46406); test: Binding affinity to rabbit muscle GAPDH assessed as structural modifications at 5 mM after 60 mins by SDS-PAGE
[11] = molecular target: Glyceraldehyde-3-phosphate dehydrogenase (Oryctolagus cuniculus) (UniProt P46406); test: Reversible inhibition of rabbit muscle GAPDH assessed as residual enzyme activity at 1 uM after 60 mins followed by incubation with DTT by spectrophotometry relative to control
Outline: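 GAPDH (rabbit muscle) exposed to inhibitor for 60 min in 0.1 M phosphate pH 7.4 at 25 °C, then incubated with DTT (100 mM) for 60 min. Residual activity measured by NADH build-up at 340 nm after adding NAD+ and glyceraldehyde-3-phosphate, read each minute over 30 min; expressed as percent of control.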

[12] = molecular target: Glyceraldehyde-3-phosphate dehydrogenase (Oryctolagus cuniculus) (UniProt P46406); test: (§3) Inhibition of rabbit muscle GAPDH assessed as residual enzyme activity after 60 mins by spectrophotometry
Outline: (§4)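 Rabbit muscle GAPDH incubated with donor (0.1, 0.5, 1, 5, 10, 100 μM) in 0.1 M sodium phosphate pH 7.4, 25 °C, 60 min. NAD+ and glyceraldehyde-3-phosphate then added in a sealed cuvette; NADH formation followed at 340 nm every minute for 30 min. Runs typically in triplicate, mean ± SE; IC50 from sigmoidal fit of percent-of-control activity.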

[13] = molecular target: Glyceraldehyde-3-phosphate dehydrogenase (Oryctolagus cuniculus, UniProt P46406); test: as §3; outline: as §4
Chain of Glyceraldehyde-3-phosphate dehydrogenase (P46406 whole entry): as the sequence (P46406 whole entry, looked up) above

[14] = molecular target: Glyceraldehyde-3-phosphate dehydrogenase (Oryctolagus cuniculus) (UniProt P46406); test: Binding affinity to rabbit muscle GAPDH assessed as structural modifications of Cys149, Cys153 and Cys244 at 5 mM after 60 mins by MALDI-TOF MS
[15] = molecular target: Glyceraldehyde-3-phosphate dehydrogenase (Oryctolagus cuniculus) (UniProt P46406); test: Residual activity of rabbit muscle GAPDH at 1 uM after 60 mins by spectrophotometry
[16] = Binding affinity to alkyl hydroperoxide reductase subunit C C165S mutant (unknown origin) assessed as presence of S-nitrosated D41 to G51 peptide by LC-MS analysis; outline: as §2
[17] = molecular target: Glyceraldehyde-3-phosphate dehydrogenase (Oryctolagus cuniculus) (UniProt P46406); test: Binding affinity to rabbit muscle GAPDH peptide V232 to R245 assessed as formation of S-nitrosated peptide by LC-MS analysis
[18] = Binding affinity to alkyl hydroperoxide reductase subunit C C165S mutant (unknown origin) assessed as structural modifications by SDS-PAGE
[19] = Half life of the compound in neutral buffer at 1 mM by stopped-flow UV-Vis spectrophotometry; type: physicochemical; settings: 1000 µM
[20] = Chemical stability of the compound in neutral buffer assessed as rate constant at 1 mM by stopped-flow UV-Vis spectrophotometry; type: physicochemical; settings: 1000 µM
[21] = Binding affinity to alkyl hydroperoxide reductase subunit C C165S mutant (unknown origin) assessed as formation of sulfinamide and sulfinic acid by LC-MS analysis; outline: as §2

| Compound | Activity [3] | Activity [7] | Activity [8] | Activity [10] | inhibition [12] | IC50 [13] | Activity [14] | residual activity [15] | also measured |
| --- | --- | --- | --- | --- | --- | --- | --- | --- | --- |
| O=Nc1ccccc1 | Active |  |  |  |  |  |  |  | Activity [1]: Active; Activity [2]: Active |
| O=S(=O)(NO)c1ccccc1Br | Active |  |  |  |  |  |  |  | Activity [4]: Active; Activity [5]: Active |
| CC(C)(C)C(=O)OC1(N=O)CCCCC1 | Active | inactive | Active | inactive | Dose-dependent effect | 150 nM | Active | 76% | Activity [6]: Active; Activity [9]: Active; Activity [11]: 88% |
| CCN(CC)N(O)N=O |  |  |  |  |  |  |  |  | Activity [16]: Active; Activity [17]: Active |
| N[C@@H](CCC(=O)N[C@@H](CSN=O)C(=O)NCC(=O)O)C(=O)O |  |  |  |  |  |  |  |  | Activity [16]: Active |
| CC(=O)OC1(N=O)CCCCC1 [1-NITROSOCYCLOHEXYL ACETATE] | Active | inactive | Active | inactive | Dose-dependent effect | 200 nM | Active | 5% | Activity [6]: Active; Activity [9]: Active; Activity [18]: Active; Activity [11]: 12% |
| O=NC1(OC(=O)C(F)(F)F)CCCCC1 [1-NITROSOCYCLOHEXYL TRIFLUOROACETATE] |  | inactive | Active |  |  | 670 nM |  | 42% | t1/2 [19]: 0.121 s; K [20]: 5.74 s⁻¹; Activity [4]: Active |
| [O-][N+]([O-])=NO [ANGELI'S SALT] | Active | inactive | Active | inactive | Dose-dependent effect | 400 nM | Active |  | Activity [21]: Active; Activity [5]: Active |
